Source: PubChem
Cardio protect: modulators protecting cardiomyocytes from myocardial damage. H9c2 cardiomyocytes, H2O2 injury protection, ATPLite, 2 h. protection from H2O2 cell death, % at 20 µM. 360,000 tested, 0.63% active;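 active = compounds giving at least 50% protection of heart cells from peroxide-induced death in the single-dose screen, raw or plate-pattern-corrected value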
SENP1 inh: SENP1 (human) catalytic domain inhibition. Q9P0U3. recombinant SENP1 catalytic domain, CyPet-SUMO1-YPet FRET cleavage. inhibition, % at 10 µM. 360,000 tested, 0.21% active;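 active = inhibition at least 30% at 10 µM, raw YFP signal under a set limit, fluorescence ratio 0.5 to 1.5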
Target sequence (Q9P0U3 419-644 limits assumed): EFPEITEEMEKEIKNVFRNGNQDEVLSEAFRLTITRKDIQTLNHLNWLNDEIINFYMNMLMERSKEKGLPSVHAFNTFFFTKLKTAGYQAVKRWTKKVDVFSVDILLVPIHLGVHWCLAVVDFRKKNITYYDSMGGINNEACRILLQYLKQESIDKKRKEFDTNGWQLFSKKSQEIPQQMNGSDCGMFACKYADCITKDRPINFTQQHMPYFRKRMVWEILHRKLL
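Compound: 10 µM single point, 0.5% DMSO; Test system: hSENP1 catalytic domain, recombinant; Timing: 50 min reaction at room temperature; Technique: FRET, CFP and YFP emission; Control set: no-enzyme wells low, DMSO-plus-enzyme wells high control.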
Arr AP2 block: human beta-arrestin and AP2 interaction inhibition; FITC-arrestin peptide / GST-AP2 beads, flow cytometry; AP2 beta2 appendage carries R879A mutation; inhibition, % at 10 µM; 340,000 tested, 0.31% active; AID 504490;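 active = inhibition above a set limit, near 3 SD of compounds lacking own fluorescence, cut at about 54% in these data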
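Assay system: GST-AP2 R879A bound to glutathione beads, E. coli-expressed; Medium: PBS with 0.05% Tween 20 and 0.1% BSA; Also added: fluorescein-tagged arrestin peptide at 50 nM final; Timing: 12 min plus 1 h, RT; Measured by: flow cytometry, FL1 (488/535 nm); Evaluation: percent drop in bead-associated FITC signal.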
iPSC survival up: increases survival of single human iPS cells; hiPSC single-cell survival, ATPlite luminescence; 100% = ROCK inhibitor wells, 0% = DMSO; survival enhancement, % at 20 µM; 360,000 tested, 0.044% active; AID 602274; in the data active = survival enhancement above about 18%;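 also: cells exposed to compounds for 16 hours before the ATP read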
NR3A LBD binder: NR3A (human) ligand-binding domain modulation; NR3A LBD differential scanning fluorimetry, Tm shift; 0% = protein alone, 100% = glycine-bound protein; Tm shift relative to glycine control, % at 25 µM; 340,000 tested, 2.5% active;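 active = melting temperature shift of at least 10% of the positive control shift, at one fixed dose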
FAS-TE inh: FAS thioesterase (human) inhibition. 360,000 tested, 0.67% active. recombinant FAS-TE, OMFH fluorogenic substrate, fluorescence endpoint. inhibition, % at 15 µM. P49327;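 active = compounds whose normalised, plate-corrected inhibition of enzyme fluorescence in the single-dose primary screen is 50% or more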
FAS-TE conf: confirmation of human fatty acid synthase thioesterase inhibitors; shares compounds with FAS-TE inh; recombinant FAS-TE, OMFH fluorogenic substrate, fluorescence; inhibition, % at 15 µM; 2,300 tested, 45% active; AID 624325;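 active = compounds inhibiting the enzyme by at least 50% at 15 µM in any one of the replicates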
SENP1 conf: confirmation of human SENP1 SUMO protease inhibitors | 520 tested, 34% active | shares compounds with SENP1 inh | recombinant SENP1, CyPet-SUMO1-YPet FRET cleavage | inhibition, % at 10 µM; in the data active = inhibition mostly above about 35%, no sharp cut-off; inactive = mostly below about 32%
SENP1 kin conf: SENP1 (human) inhibition, kinetic confirmation. shares compounds with SENP1 inh. recombinant SENP1, CyPet-SUMO1-YPet FRET kinetic cleavage. inhibition, % at 10 µM. 520 tested, 26% active. AID 651690; in the data active = inhibition mostly above about 32%, no sharp cut-off; inactive = mostly below about 29%
Hits are given with their value; i = inactive; nt = not tested or not shown. The list is not random: actives were taken first. Their share in the collection is about 4%.

SMILES	Cardio protect	SENP1 inh	Arr AP2 block	iPSC survival up	NR3A LBD binder	FAS-TE inh	FAS-TE conf	others
Cn1cc(C=C(C#N)C#N)c2ccccc21	i	i	i	i	i	63	i
COc1ccc(CCn2c(O)c(C=Nc3ccccc3F)c(=O)[nH]c2=O)cc1OC	i	i	i	i	i	i	nt
COc1ccccc1N1CCN(Cc2ccccc2Cl)CC1	i	35	i	i	i	i	nt	SENP1 conf=i;SENP1 kin conf=i
Cc1ccc(S(=O)(=O)N2Cc3cc(-c4ccccc4)ccc3-n3nncc3C2)cc1	i	i	nt	i	nt	i	nt
Cn1c(O)c(/C=C2\C=Nc3ccccc32)c(=O)n(C)c1=O	i	54	i	i	i	i	nt	SENP1 conf=i;SENP1 kin conf=i
C/C=C1\NC(=O)[C@H](C)NC(=O)[C@@H](NC(=O)[C@H](Cc2ccc(O)cc2)NC(=O)[C@@H](NC(=O)/C(C)=C/C)C(C)C)[C@@H](C)OC(=O)[C@H](CCCc2ccc(O)cc2)NC(=O)[C@@H](CCC(=O)O)NC1=O	i	i	nt	i	nt	i	nt
COc1ccc2nc(-c3ccc(CN4CCC(n5c(=O)[nH]c6ccccc65)CC4)cc3)c(-c3ccccc3)nc2c1	nt	i	nt	i	nt	76	i
CN(C)P1(=O)N(C)CCN1C	i	i	nt	i	nt	i	nt
O=Cc1cn(Cc2cccc([N+](=O)[O-])c2)c2ccccc12	i	i	i	i	i	55	59
O=C1NCN(c2ccccc2)C12CCN(C(c1ccccc1OC(F)(F)F)c1nnnn1C1CCCC1)CC2 (stereo unspecified)	i	i	nt	i	nt	i	nt
COc1ccc(C(c2nnnn2-c2ccc(OC)cc2)N2CCC3(CC2)C(=O)NCN3c2ccccc2)cc1 (stereo unspecified)	i	i	nt	i	nt	52	i
COC(=O)C1=C(c2ccc(OCc3ccccc3)cc2)C[C@@H]2CC[C@H]1N2C(=O)NCCc1ccc(F)cc1	i	i	nt	i	nt	i	nt
O=C1NCN(c2ccccc2)C12CCN(C(c1ccccc1OC(F)(F)F)c1nnnn1-c1ccc3c(c1)OCCO3)CC2 (stereo unspecified)	i	i	nt	i	nt	82	i
O=S(=O)(c1cc(Cl)cc(Cl)c1)N1Cc2cc(N3CCOCC3)ccc2-n2nncc2C1	i	i	nt	i	nt	i	nt
Cc1cccc(C)c1-n1nnnc1C(CCc1ccccc1)N1CCC(n2c(=O)[nH]c3ccccc32)CC1 (stereo unspecified)	i	i	nt	i	nt	54	i
COc1ccc(OC)c(-n2c(O)c(/C=C3\C(C)=Nc4ccccc43)c(=O)[nH]c2=O)c1	i	82	i	i	i	i	nt	SENP1 conf=i;SENP1 kin conf=i
C=CCN1C(=O)/C(=C/c2ccc(N3CCOCC3)o2)C(=O)NC1=S	i	40	i	i	i	i	nt	SENP1 conf=i;SENP1 kin conf=i
Cc1ccc(OC(=O)N(C)C[C@@H]2OCc3cnnn3CCCC(=O)N([C@@H](C)CO)C[C@H]2C)cc1	i	i	nt	i	nt	i	nt
O=c1[nH]c2ccccc2n1C1CCN(C(CCc2ccccc2)c2nnnn2-c2ccc3c(c2)OCCO3)CC1 (stereo unspecified)	i	i	nt	i	nt	89	i
CCOC(=O)[C@]12Cc3cc(C)ccc3[C@H]1N(CCC(=O)OC)C(=O)c1cc(OC)ccc12	nt	i	nt	i	nt	i	nt
Cc1cc(C)c(Cn2c(C(=O)O)c(C=O)c3ccccc32)c(C)c1	i	97	i	i	i	i	nt	SENP1 conf=77;SENP1 kin conf=51
CCOC(=O)[C@]12Cc3cc(C)ccc3[C@H]1N(C1CCCCC1)C(=O)c1cc(OC)ccc12	nt	i	nt	i	nt	85	40
CC(=O)Nc1ccc(C(=O)OCC(=O)Nc2ccc(Cl)cc2C(=O)c2ccccc2)cc1	i	i	i	i	i	i	nt
CCOC(=O)[C@]12Cc3ccccc3[C@H]1N(CCC(=O)OC)C(=O)c1ccccc12	nt	i	nt	i	nt	i	nt
CC(=O)c1c(O)n(-c2cccc(Cl)c2)c(=O)[nH]c1=O (tested in a mixture with another compound)	i	i	i	i	i	i	nt
O=S(=O)(c1cc(Cl)cc(Cl)c1)N1Cc2cc(-c3ccccc3)ccc2-n2nncc2C1	i	i	nt	i	nt	86	i
